From ChEMBL document CHEMBL1138273, “Design, synthesis, and characterization of new iron chelators with anti-proliferative activity: structure-activity relationships of novel thiohydrazone analogues” (J Med Chem, 2007)

Assays:
[1] = test system: SK-N-MC; test: Antiproliferative activity against human SK-N-MC cells by MTT assay; format: functional, cell-based
Method in brief: (§1)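 MTT colour formation, shown to be directly proportional to viable cell number counted by Trypan blue, was used to read growth of SK-N-MC neuroepithelioma or mortal MRC-5 fibroblast cells. IC50 values are given as mean ± SD of 3 experiments.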

[2] = test system: MRC5; test: Antiproliferative activity against human MRC5 cells by MTT assay; format: cell-based; method in brief: as §1
[3] = test system: SK-N-MC; test: Effect on iron efflux in human SK-N-MC cells assessed as cellular iron release; format: functional; parameters: concentration or dose not given beside the values
Method in brief: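 SK-N-MC cells were prelabeled with 59Fe-transferrin (0.75 µM) for 3 h at 37 °C, washed four times with ice-cold PBS, then incubated with chelator (50 µM). Overlying medium was separated from cells, and released versus retained 59Fe was gamma-counted in supernatant and cell pellet. Mean ± SD of 3 experiments, 3 determinations each.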

[4] = test system: SK-N-MC; test: Inhibition of cellular iron uptake from 59Fe]transferrin in human SK-N-MC cells at 50 uM relative to control; format: functional; conditions: values are per cent of control
Method in brief: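 Cells were co-incubated for 3 h at 37 °C with 59Fe-transferrin (0.75 µM) plus chelator (50 µM), then washed four times in ice-cold PBS. Pronase (1 mg/mL, 30 min, 4 °C) stripped membrane-bound 59Fe, and the Pronase-insensitive fraction was counted as internalized. Values are % of control, mean ± SD of 3 experiments with 3 determinations each.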

| IC50 [1] | Compound | IC50 [2] | Activity [3] | response, % of control at 50 µM [4] |
| --- | --- | --- | --- | --- |
| 2 nM | CN(C)C(=S)NN=C(c1ccccn1)c1ccccn1 | – | 44% | – |
| 1240 nM | O=C(NN=C(c1ccccn1)c1ccccn1)c1ccccc1 | – | – | – |
| 11 nM | S=C(N/N=C(/c1ccccc1)c1ccccn1)c1ccccc1 | 530 nM | – | – |
| 12 nM | S=C(NN=C(c1ccccn1)c1ccccn1)c1ccccc1 | 750 nM | 37% | 20% |
| 1470 nM | O=C(N/N=C(/c1ccccc1)c1ccccn1)c1ccccc1 | – | – | – |

More lines, now with the values behind:

| Compound | IC50 [1] | IC50 [2] | Activity [3] | response, % of control at 50 µM [4] |
| --- | --- | --- | --- | --- |
| Cc1ncc(CO)c(/C=N/NC(=S)c2ccccc2)c1O [PYRIDOXAL THIOBENZOYL HYDRAZONE] | 58200 nM | > 80000 nM | – | – |
| O=C(N/N=C/c1c(O)ccc2ccccc12)c1ccncc1 | 590 nM | – | 44% | – |
| Cc1ncc(CO)c(/C=N/NC(=O)c2ccccc2)c1O [PYRIDOXAL BENZOYL HYDRAZONE] | 31800 nM | – | – | – |
| Oc1ccccc1/C=N/NC(=S)c1ccccc1 [SALICYLALDEHYDE THIOBENZOYL HYDRAZONE] | 24500 nM | 57000 nM | 37% | 20% |
| CC(=O)N(O)CCCCCNC(=O)CCC(=O)N(O)CCCCCNC(=O)CCC(=O)N(O)CCCCCN [DEFEROXAMINE] | 14200 nM | – | 17% | – |
| NC(=S)N/N=C/c1ncccc1N [TRIAPINE] | 540 nM | – | – | – |
| O=C(N/N=C/c1ccccc1O)c1ccccc1 [SALICYLALDEHYDE BENZOYL HYDRAZONE] | 3230 nM | – | – | – |
| Oc1ccc2ccccc2c1/C=N/NC(=S)c1ccccc1 | 2530 nM | 3890 nM | 37% | 20% |
| Cc1ncc(CO)c(/C=N/NC(=O)c2ccncc2)c1O [PYRIDOXAL ISONICOTINOYL HYDRAZONE] | – | – | 44% | – |
| O=C(N/N=C/c1c(O)ccc2ccccc12)c1ccccc1 | 990 nM | – | – | – |
